# Screens as filed in PubChem BioAssay.
# Kir21 block = blocks the mouse Kir2.1 inward-rectifier potassium channel; P35561; HEK293-Kir2.1, FluxOR thallium flux fluorescence; stronger effect = lower value; B-score at 10 µM; 310,000 tested, 0.85% active; AID 1672;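 active = fluorescence ratio B-score at or below minus 3 SD of library scores, with starting-brightness B-score within 2 SD, cut at about -4.2 in these data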;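 note: channel flux triggered by added potassium and thallium sulfate stimulus; B-score of peak minus minimum fluorescence over baseline after thallium stimulus; more negative B-score means stronger Kir2.1 block with less thallium influx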
# KCNK3 block = human KCNK3 channel inhibition, primary screen; 340,000 tested, 0.84% active; AID 602410; CHO-KCNK3 thallium flux, FluxOR fluorescence; stronger effect = lower value; B-score at 10 µM; O14649;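 active = B-score under library mean minus 4 SD, starting fluorescence ratio at most library mean plus 5 SD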;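 note: more negative B-score means stronger inhibition of thallium flux through KCNK3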
# Target sequence (O14649 whole entry, looked up): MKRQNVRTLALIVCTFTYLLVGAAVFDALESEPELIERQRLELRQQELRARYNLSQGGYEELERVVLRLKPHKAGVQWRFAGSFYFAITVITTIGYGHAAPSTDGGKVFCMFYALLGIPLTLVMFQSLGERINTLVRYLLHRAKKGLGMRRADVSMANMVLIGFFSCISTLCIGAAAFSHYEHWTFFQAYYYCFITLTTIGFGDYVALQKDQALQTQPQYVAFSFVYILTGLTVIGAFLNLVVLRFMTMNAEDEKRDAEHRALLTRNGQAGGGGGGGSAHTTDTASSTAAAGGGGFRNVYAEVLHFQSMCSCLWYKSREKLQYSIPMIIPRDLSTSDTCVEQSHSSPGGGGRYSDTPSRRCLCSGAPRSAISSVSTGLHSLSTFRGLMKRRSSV
# hERG rescue = compounds protecting human hERG from proarrhythmic drug block. AID 1511. 310,000 tested, 0.51% active. CHO-hERG, FluxOR thallium flux, dofetilide IC70 present. activation (rescue from dofetilide block), less the hit threshold, % at 10 µM;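 active = activation above the mean of controls blocked by dofetilide plus 5 SD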;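 note: thallium influx through hERG after potassium depolarization seen as dye fluorescence rise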
# KCNK9 inh = blocks the human KCNK9 two-pore domain potassium channel; Q9NPC2; HEK293 KCNK9, FluxOR thallium flux fluorescence; stronger effect = lower value; B-score at 10 µM; 310,000 tested, 1.2% active; AID 488922;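 active = ratio B-score over 3 SD below the library mean, with starting fluorescence within 5 SD of its mean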;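 note: negative B-score means less thallium flux so channel inhibition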
# KCNQ1 block = inhibitors of human KCNQ1 potassium channel; P51787; CHO-K1 KCNQ1, FluxOR thallium flux fluorescence; stronger effect = higher value; B-score at 10 µM; 310,000 tested, 1.3% active; AID 2642;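 active = compounds whose thallium flux B-score, printed positive for inhibition, exceeds three library SD while starting fluorescence stays within three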;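 note: channel opened by potassium depolarization with thallium stimulus after 20 min compound exposure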
# KCNQ1 act = potentiators or activators of human KCNQ1 potassium channel | CHO-K1 KCNQ1, thallium flux FluxOR fluorescence; stronger effect = higher value | AID 2648 | B-score at 10 µM | 310,000 tested, 0.35% active;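 active = fluorescence ratio B-score, a plate-corrected score, at least three library SD, with initial intensity B-score within 5 SD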
#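 System: CHO-K1 cells stably expressing KCNQ1 / Medium: assay buffer for compound exposure, DMSO matched across wells / Reagent: thallium- and potassium-containing depolarizing buffer / Compound: one concentration, matched DMSO / Incubation: 20 min compound pretreatment at room temperature / Measured by: kinetic FluxOR fluorescence, 10 s baseline plus 110 s post-stimulus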
# KCNK3 inh conf = human KCNK3 channel inhibition, confirmation assay; shares compounds with KCNK3 block; CHO-KCNK3 thallium flux, FluxOR fluorescence; 0% buffer, 100% carvedilol maximal block; ratio percent of control, % at 10 µM; 2,400 tested, 99% active;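 active = ratio percent of control, averaged over triplicates, above buffer control mean plus 5 SD, cut at about 64% in these data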;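 note: ratio is the fluorescence rise from min to max over baseline after thallium stimulus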
# KCNK3 uninduced = KCNK3 inhibitor counter-screen hit in non-induced cells | thallium flux ratio (lower = more inhibition) at 10 µM | 2,400 tested, 40% active | AID 651747 | shares compounds with KCNK3 block | non-induced KCNK3 parental cells, FluxOR thallium flux; stronger effect = lower value;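 active = thallium flux ratio, averaged over three wells, more than 5 SD below the buffer control mean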;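 note: host cells are CHO cells without KCNK3 induction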
# Hits are given with their value; - = inactive; . = no result shown. Compounds with a hit are over-represented: about 3.7% of the library has one in this group of screens.
SMILES,Kir21 block,KCNK3 block,hERG rescue,KCNK9 inh,KCNQ1 block,KCNQ1 act,KCNK3 inh conf,KCNK3 uninduced
O=C(c1cnc(Cl)c(Cl)c1)N1CCN(S(=O)(=O)c2ccc3ccccc3c2)CC1,.,-,.,.,.,.,.,.
COc1cccc(NC(=S)N(CCN(C)C)Cc2cccs2)c1,-,-,-,-,-,-,.,.
COc1ccc(OC)c(-c2csc(NC(=O)Cc3ccccc3)n2)c1,-,-9.4,-,-,-,-,125,0.15
CCC(C)[C@H](NC(=O)N1CC(=O)Nc2ccccc21)C(=O)N1CCC[C@H]1C(=O)O (stereo partly drawn),-,-,-,-,-,-,.,.
Cc1cccc(NC(=O)Nc2ccc(Cl)cc2)n1,-,-,-,-,-,-,.,.
c1ccc2c(c1)oc1c(N3CCOCC3)ncnc12,-,-,-,-,-,-,.,.
CCOC(=O)c1c(N)sc2c1CCSC2,-,-9.55,-,-,-,-,71.7,-
Nc1ccc(Cl)c(-c2nc3ncccc3o2)c1,-,-11.3,-,-,-,-,88.0,-
O=C(Nc1ccc(S(=O)(=O)N2CCOCC2)cc1)c1cc(-c2cc(Cl)ccc2O)n[nH]1,-,-8.7,-,-,-,-,128,0.13
O=S(=O)(c1ccccc1)N1CCN(c2ccnc3cc(Cl)ccc23)CC1,-,-9.3,-,-,-,-,98,-
CCCC(C)C(=O)Nc1ccccc1C(=O)OCC (stereo not drawn),-,-,-,-,-,-,.,.
CCCSc1nc(N2CCOCC2)c2c(c1C#N)CC(C)(C)SC2,-,-9.5,-,-,-,-,128,0.12
Cc1onc(-c2ccccc2)c1C(=O)OCCOc1ccc([N+](=O)[O-])cc1[N+](=O)[O-],-,-10,-,-,-,-,92,-
Cc1cc(O)c(C(C)C)cc1C1(c2cc(C(C)C)c(O)cc2C)OC(=O)c2ccccc21,-,-9.1,-,-,-,-,120,0.15
COCCCn1c(=S)[nH]c2ncccc2c1=O,-,-,-,-,-,-,.,.
O=C(Nc1ccccc1)C1=C(O)CC(c2ccoc2)CC1=Nc1ccccc1 (stereo not drawn),-,-8.8,-,-,-,-,113,0.16
Cc1ccc(CN2CCN(/N=C/c3ccc(Cl)c([N+](=O)[O-])c3)CC2)cc1,-,-8.73,-,-,-,-,121.0,-
Cc1ccccc1NC1c2ccccc2C(=O)N1Cc1ccco1 (stereo not drawn),-,-10,-,-,-,-,119,0.15
CCOC(=O)CSc1nnc(NC(=O)CCc2ccccc2)s1,-,-,-,-,-,-,.,.
CN(C)c1oc(-c2ccccc2Cl)nc1C#N,-,-,-,-,-,-,.,.
CN(c1ccccc1)S(=O)(=O)c1cccc(NC(=O)c2ccc3ncsc3c2)c1,-,-9.5,-,-7.1,-,-,130,0.14
Cc1nc(C(=O)Nc2cccc(Cl)c2)nn1-c1cc(OC(C)C)c(Cl)cc1Cl,-,-8.9,-,-,-,-,96.3,-
COc1ccc(NC(=O)CSc2nnc(-c3cccnc3)s2)cc1,-,-,-,-,-,-,.,.
COc1cccc(NC(=O)c2cc3ccccc3o/c2=N\O)c1,-,-8.7,-,-,-,-,125,0.13
COc1cc2ccccc2cc1C(=O)Nc1nccs1,-,-9.6,-,-,-,-,94,-
SMILES,Kir21 block,KCNK3 block,hERG rescue,KCNK9 inh,KCNQ1 block,KCNQ1 act,KCNK3 inh conf,KCNK3 uninduced
Cc1c(CCOC(=O)CC23CC4CC(CC(C4)C2)C3)sc[n+]1CC(=O)c1ccc(Br)cc1,-,-10,-,-,6,-,119,-
Cc1ccc(COC(=O)c2ccc3ccccc3n2)cc1,-,-,-,-,-,-,.,.
COC(=O)c1cc(S(=O)(=O)N2CCCCCC2)c[nH]1,-,-,-,-,-,-,.,.
COC(=O)C1=C(C)N(Cc2ccccc2)C(=NCc2cccc(Cl)c2)N[C@H]1c1ccccc1,.,-,.,.,.,.,.,.
COc1ccc(/C=N/NC(=S)SC)cc1OC,-,-,-,-,-,-,.,.
Cc1ccccc1NC1=C(Cl)C(=O)OC1OC(=O)c1ccccc1C (stereo not drawn),-,-12,-,-,-,-,128,0.11
Cc1ccc(S(=O)(=O)N(C)C)cc1NC(=O)C(C)N(C)CCOc1ccc(Cl)cc1 (stereo not drawn),-,-9.4,-,-,-,-,79,-
COc1ccccc1CNC(=O)Cc1csc(NC(=O)Nc2ccccc2OC)n1,-,-8.7,-,-,-,-,99,-
COc1cc(NC(=O)COc2cccc3c2OC(C)(C)C3)cc(OC)c1OC,.,-,.,.,.,.,.,.
COCCn1c(SCC(=O)NC2CCCC(C)C2C)nc2ccccc2c1=O (stereo not drawn),.,-,.,.,.,.,.,.
CCOC(=O)c1cc2ccc3ccccc3c2s1,-,-9.8,-,-,-,-,99,-
Cc1nn2c(NCCCn3ccnc3)cc(C(C)C)nc2c1-c1ccccc1,-5,-12,-,-,-,-,115,0.14
CCN(CC)c1nc2ccccc2nc1C(C#N)C(=O)NCCCOC (stereo not drawn),-,-,-,-,-,-,.,.
O=C(CC1C(=O)NCCN1Cc1cccc(F)c1)NC1CCCCC1 (stereo not drawn),-,-,-,-,-,-,.,.
CC12CCC(=O)C=C1CCC1C2CCC2(C)C(c3csc(N)n3)CCC12 (stereo not drawn),.,-14.3,.,.,.,.,133.3,0.121
COc1ccc2cc(C(=O)C3CCCN(C(=O)c4cncs4)C3)ccc2c1 (stereo not drawn),-,-,-,-,-,-,.,.
COC(=O)c1ccc(NC(=O)CCN2C(=O)C3CC=CCC3C2=O)cc1 (stereo not drawn),.,-,.,.,.,.,.,.
COC(=O)C(Cc1c[nH]c2ccccc12)NC(=O)C(C)C (stereo not drawn),-,-,-,-,-,-,.,.
CC1CCc2nn(CC(=O)NCCCN3CCCC3=O)cc2C1 (stereo not drawn),-,-,-,-,-,-,.,.
CCn1cc(CCC(=O)NC2CCCC2)c2ccccc21,-,-,-,-,-,-,.,.
Cc1cccc(-c2noc(CN(C(=O)c3c(-c4ccccc4Cl)noc3C)C(C)C)n2)c1,.,-12,.,.,.,.,113,-
CC(C)CCn1c(SCC(=O)Nc2ccccc2C(F)(F)F)nc2nccnc2c1=O,-,-,-,-,-,-,.,.
